In ChEMBL document CHEMBL4834412, “2,4,5-Trisubstituted Pyrimidines as Potent HIV-1 NNRTIs: Rational Design, Synthesis, Activity Evaluation, and Crystallographic Studies” (J Med Chem, 2021):

What was measured:
[1] = tested on: Human immunodeficiency virus 1; experiment: Antiviral activity against HIV-1 strain IIIB infected in human MT4 cells assessed as protection against virus-induced cytopathicity after 5 days by MTT assay; type: functional, organism-based; conditions: Human immunodeficiency virus 1, IIIB, MT4, 120 h
[2] = tested on: Human immunodeficiency virus 1; experiment: Antiviral activity against NNRTI-resistant HIV-1 RES056 harboring RT K103N/Y181C mutant infected in human MT4 cells assessed as protection against virus-induced cytopathogenicity after 5 days by MTT assay; type: functional, organism-based; conditions: Human immunodeficiency virus 1, RES056, MT4, 120 h
[3] = tested on: Human immunodeficiency virus 1; experiment: Antiviral activity against HIV-1 harboring RT L100I mutant infected in human MT4 cells assessed as protection against virus-induced cytopathogenicity after 5 days by MTT assay; type: functional, organism-based; conditions: Human immunodeficiency virus 1, MT4, 120 h
[4] = tested on: Human immunodeficiency virus 1; experiment: Antiviral activity against HIV-1 harboring RT K103N mutant infected in human MT4 cells assessed as protection against virus-induced cytopathogenicity after 5 days by MTT assay; type: functional, organism-based; conditions: Human immunodeficiency virus 1, MT4, 120 h
[5] = tested on: Human immunodeficiency virus 1; experiment: Antiviral activity against HIV-1 harboring RT Y181C mutant infected in human MT4 cells assessed as protection against virus-induced cytopathogenicity after 5 days by MTT assay; type: functional, organism-based; conditions: Human immunodeficiency virus 1, MT4, 120 h
[6] = tested on: Human immunodeficiency virus 1; experiment: Antiviral activity against HIV-1 harboring RT Y188L mutant infected in human MT4 cells assessed as protection against virus-induced cytopathogenicity after 5 days by MTT assay; type: functional, organism-based; conditions: Human immunodeficiency virus 1, MT4, 120 h
[7] = tested on: Human immunodeficiency virus 1; experiment: Antiviral activity against HIV-1 harboring RT E138K mutant infected in human MT4 cells assessed as protection against virus-induced cytopathogenicity after 5 days by MTT assay; type: functional, organism-based; conditions: Human immunodeficiency virus 1, MT4, 120 h
[8] = tested on: Human immunodeficiency virus 1; experiment: Antiviral activity against HIV-1 harboring RT F227L/V106A mutant infected in human MT4 cells assessed as protection against virus-induced cytopathogenicity after 5 days by MTT assay; type: functional, organism-based; conditions: Human immunodeficiency virus 1, MT4, 120 h
[9] = Tmax in Sprague-Dawley rat at 2 mg/kg, iv; type: ADME, organism-based; conditions: in vivo
Outline: (§1)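 Sprague Dawley rats given a single 2 mg/kg intravenous or 20 mg/kg oral dose. Plasma concentration–time profiles followed. PK parameters reported as mean ± SD, n = 3.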

[10] = Tmax in Sprague-Dawley rat at 20 mg/kg, po; type: ADME, organism-based; conditions: in vivo; outline: as §1
[11] = Acute toxicity in Kunming mouse assessed as toxic symptoms at 2000 mg/kg, po single dose measured up to 2 weeks; type: organism-based; conditions: in vivo, 336 h
Outline: (§2)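 Kunming mice, 20 total, randomly split into two groups: vehicle control (0 mg/kg) or single oral 2000 mg/kg dose on day 1. Animals observed for toxic symptoms and mortality over the following two weeks; body weight tracked and expressed as relative change.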

[12] = Acute toxicity in Kunming mouse assessed as mortality at 2000 mg/kg, po single dose measured up to 2 weeks; type: organism-based; conditions: in vivo, 336 h; outline: as §2
[13] = Acute toxicity in Kunming mouse assessed as body weight change at 2000 mg/kg, po single dose measured up to 2 weeks; type: organism-based; conditions: in vivo, 336 h; outline: as §2
[14] = tested on: Human immunodeficiency virus 2; experiment: Antiviral activity against HIV-2 ROD infected in human MT4 cells assessed as protection against virus-induced cytopathogenicity after 5 days by MTT assay; conditions: Human immunodeficiency virus 2, ROD, MT4, 120 h

| Compound | EC50 [1] | EC50 [2] | EC50 [3] | EC50 [4] | EC50 [5] | EC50 [6] | EC50 [7] | EC50 [8] | Tmax [9] | Tmax [10] | Activity [11] | Activity [12] | Activity [13] | EC50 [14] |
| --- | --- | --- | --- | --- | --- | --- | --- | --- | --- | --- | --- | --- | --- | --- |
| Cc1cc(C#N)cc(C)c1Oc1nc(NC2CCN(Cc3ccc(C(N)=O)cc3)CC2)ncc1-c1ccncc1 | 3.75 nM | 24.4 nM | 4.26 nM | 3.79 nM | 6.79 nM | 6.79 nM | 10.9 nM | 10.4 nM | 19.8 min | 60 min | Non-Toxic | Non-Toxic | Non-Toxic | > 36000 nM |
| Cc1cc(C#N)cc(C)c1Oc1nc(NC2CCN(Cc3ccc(S(N)(=O)=O)cc3)CC2)ncc1-c1ccsc1 | 5.09 nM | 209 nM | 15.4 nM | 4.7 nM | 12.3 nM | 30.3 nM | 19.7 nM | 85.3 nM | – | – | – | – | – | > 6120 nM |
| Cc1cc(C#N)cc(C)c1Oc1nc(NC2CCN(Cc3ccc(S(C)(=O)=O)cc3)CC2)ncc1-c1ccco1 | 4.52 nM | 233 nM | 20.4 nM | 5.92 nM | 26.4 nM | 28.8 nM | 27.4 nM | 110 nM | – | – | – | – | – | > 7460 nM |
| Cc1cc(C#N)cc(C)c1Oc1nc(NC2CCN(Cc3ccc(S(N)(=O)=O)cc3)CC2)ncc1-c1ccco1 | 4.4 nM | 218 nM | 20.9 nM | 5.33 nM | 24.8 nM | 36.5 nM | 24.5 nM | 128 nM | – | – | – | – | – | – |
| Cc1cc(C#N)cc(C)c1Oc1nc(NC2CCN(Cc3ccc(C(N)=O)cc3)CC2)ncc1-c1ccoc1 | 3.4 nM | 108 nM | 10.1 nM | 3.44 nM | 9.81 nM | 21.1 nM | 11.2 nM | 307 nM | – | – | – | – | – | > 182000 nM |
| Cc1cc(C#N)cc(C)c1Oc1nc(NC2CCN(Cc3ccc(S(N)(=O)=O)cc3)CC2)ncc1-c1cccs1 | 4.57 nM | 103 nM | 5.92 nM | 5.39 nM | 10.7 nM | 9.31 nM | 7.71 nM | 30.2 nM | – | – | – | – | – | ≥ 33400 nM |
